Data from ChEMBL document CHEMBL1153833, “Effect of dosing and dosing frequency on the efficacy of ceftizoxime and the emergence of ceftizoxime resistance during the early development of murine abscesses caused by Bacteroides fragilis and Enterobacter cloacae mixed infection” (Antimicrob Agents Chemother, 2007).
In brackets after ≈: the same amount, converted by molar mass. Activity calls are given as the source filed them.

What was measured:
[1] = tested on: Mus musculus; test: Unbound Cmax (fCmax) in Bacteroides fragilis ATCC 23745 and Enterobacter cloacae isolate 22491-infected BALB/c mouse mixed infection abscesses model at 100 mg/kg administered as 36 doses every 2 hrs; assay type: ADME, organism-based; design: dose 100 mg/kg; conditions: in vivo
Procedure, shortened: (§1)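 Infected mice received 36 doses of 100 mg/kg CZX q2h. Serum CZX measured in duplicate by agar diffusion bioassay against E. coli strain 62. One-compartment open model; unbound values assume 13% protein binding in mouse serum.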

[2] = tested on: Enterobacter cloacae; test: Antimicrobial activity against Enterobacter cloacae isolate 22491 infected BALB/c mouse mixed infection abscesses model co-infected with Bacteroides fragilis ATCC 23745 assessed as increase in resistant bacterial count per abscess at 96 mg/kg/day administered every 2 hrs; assay type: functional
Procedure, shortened: (§2)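 Mixed subcutaneous flank abscesses in female SPF BALB/c mice (10^7 CFU of each strain plus 4 mg autoclaved cecal contents). Drug given subcutaneously, starting 30 min before inoculation, for 24 h. Abscesses homogenized in PBS. Resistant E. cloacae counted on WC agar with 16x MIC (48 h aerobic, 37°C) and total counts on drug-free EM agar. Groups of two mice.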

[3] = tested on: Enterobacter cloacae; test: Antimicrobial activity against Enterobacter cloacae isolate 22491 infected BALB/c mouse mixed infection abscesses model co-infected with Bacteroides fragilis ATCC 23745 assessed as bacterial killing at 24 mg/kg/day administered every 4 hrs; assay type: functional, organism-based
Procedure, shortened: (§3)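 Female BALB/c mice (12-18 wk) injected s.c. on both flanks with 10^7 CFU each of B. fragilis and E. cloacae plus 4 mg autoclaved cecal contents. CZX was given s.c. from 30 min before inoculation for 24 h, two mice per group. Abscesses were homogenized in PBS and plated in duplicate: E. cloacae on EM agar (aerobic, 24 h), B. fragilis on WC agar with gentamicin (anaerobic, 48 h). Result is mean log10 CFU/abscess of four abscesses ± SEM versus untreated; threshold 1.7 log10.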

[4] = tested on: Enterobacter cloacae; test: Antimicrobial activity against Enterobacter cloacae isolate 22491 infected BALB/c mouse mixed infection abscesses model co-infected with Bacteroides fragilis ATCC 23745 assessed as reduction in bacterial load per abscess at 1536 mg/kg/day administered every 8 hrs; assay type: functional; procedure, shortened: as §3
[5] = tested on: Enterobacter cloacae; test: Antimicrobial activity against Enterobacter cloacae isolate 22491 infected BALB/c mouse mixed infection abscesses model co-infected with Bacteroides fragilis ATCC 23745 assessed as increase in resistant bacterial count per abscess at 24 mg/kg/day administered every 4 hrs; assay type: functional; procedure, shortened: as §2
[6] = Half life in Bacteroides fragilis ATCC 23745 and Enterobacter cloacae isolate 22491-infected BALB/c mouse mixed infection abscesses model at 100 mg/kg administered as 36 doses every 2 hrs; assay type: ADME, organism-based; design: dose 100 mg/kg; conditions: in vivo; procedure, shortened: as §1
[7] = tested on: Bacteroides fragilis; test: Antimicrobial activity against Bacteroides fragilis ATCC 23745 infected BALB/c mouse mixed infection abscesses model co-infected with Enterobacter cloacae isolate 22491 assessed as reduction in bacterial load per abscess at 1536 mg/kg/day administered every 8 hrs; assay type: functional; procedure, shortened: as §3
[8] = tested on: Enterobacter cloacae; test: Antimicrobial activity against Enterobacter cloacae isolate 22491 assessed as mutation prevention concentration; assay type: functional
Procedure, shortened: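 Overnight culture concentrated to 10^10 CFU/ml by centrifugation. 1 ml spread over five agar plates containing drug, first at twofold dilutions, then at linear increments. Plates read after 18 h at 37°C. MPC taken as the lowest concentration giving no colonies from 10^10 bacteria. Colonies from the highest concentration were subcultured drug-free to check mutant stability.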

[9] = tested on: Enterobacter cloacae; test: Antimicrobial activity against Enterobacter cloacae isolate 22491 infected BALB/c mouse mixed infection abscesses model co-infected with Bacteroides fragilis ATCC 23745 assessed as increase in resistant bacterial count per abscess at 96 mg/kg/day administered every 4 hrs; assay type: functional; procedure, shortened: as §2
[10] = tested on: Enterobacter cloacae; test: Antimicrobial activity against Enterobacter cloacae isolate 22491 infected BALB/c mouse mixed infection abscesses model co-infected with Bacteroides fragilis ATCC 23745 assessed as increase in resistant bacterial count per abscess at 24 mg/kg/day administered every 2 hrs; assay type: functional; procedure, shortened: as §2
[11] = tested on: Enterobacter cloacae; test: Antimicrobial activity against Enterobacter cloacae isolate 22491 infected BALB/c mouse mixed infection abscesses model co-infected with Bacteroides fragilis ATCC 23745 assessed as bacterial killing at 96 mg/kg/day administered every 4 hrs; assay type: functional, organism-based; procedure, shortened: as §3
[12] = tested on: Mus musculus; test: Unbound Cmax (fCmax) in Bacteroides fragilis ATCC 23745 and Enterobacter cloacae isolate 22491-infected BALB/c mouse mixed infection abscesses model at 100 mg/kg administered as single dose; assay type: ADME, organism-based; design: dose 100 mg/kg; conditions: in vivo
Procedure, shortened: (§4)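 Single s.c. dose of 100 mg/kg CZX in groups of three infected mice, 4 days after inoculation. Orbital blood taken at 10-360 min. Serum CZX measured in duplicate by agar diffusion bioassay against E. coli strain 62. One-compartment open model; unbound values assume 13% serum protein binding.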

[13] = Half life in Bacteroides fragilis ATCC 23745 and Enterobacter cloacae isolate 22491-infected BALB/c mouse mixed infection abscesses model at 100 mg/kg administered as single dose; assay type: ADME, organism-based; design: dose 100 mg/kg; conditions: in vivo; procedure, shortened: as §4
[14] = tested on: Enterobacter cloacae; test: Antimicrobial activity against Enterobacter cloacae isolate 22491 infected BALB/c mouse mixed infection abscesses model co-infected with Bacteroides fragilis ATCC 23745 assessed as bacterial killing at 6 mg/kg/day administered every 2 hrs; assay type: functional, organism-based; procedure, shortened: as §3
[15] = tested on: Bacteroides fragilis; test: Antimicrobial activity against Bacteroides fragilis ATCC 23745 infected BALB/c mouse mixed infection abscesses model co-infected with Enterobacter cloacae isolate 22491 assessed as bacterial killing at 96 mg/kg/day administered every 4 hrs; assay type: functional, organism-based; procedure, shortened: as §3
[16] = tested on: Enterobacter cloacae; test: Antimicrobial activity against Enterobacter cloacae isolate 22491; assay type: functional
[17] = tested on: Bacteroides fragilis; test: Antimicrobial activity against Bacteroides fragilis ATCC 23745 infected BALB/c mouse mixed infection abscesses model co-infected with Enterobacter cloacae isolate 22491 assessed as inhibition of emergence of resistance mutation; assay type: functional, organism-based
Procedure, shortened: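 Female SPF BALB/c mice (12–18 weeks, 20–25 g) injected subcutaneously on both flanks with 10^7 CFU B. fragilis, 10^7 CFU E. cloacae and 4 mg ACC. Drug given subcutaneously at 6–1,536 mg/kg/day, q2h–q8h, beginning 30 min before inoculation, for 24 h. B. fragilis mutants counted on WC agar with 16x MIC plus 100 mg/liter gentamicin, 72 h anaerobic, 37°C.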

[18] = tested on: Bacteroides fragilis; test: Antimicrobial activity against Bacteroides fragilis ATCC 23745 infected BALB/c mouse mixed infection abscesses model co-infected with Enterobacter cloacae isolate 22491 assessed as bacterial killing at 24 mg/kg/day administered every 4 hrs; assay type: functional, organism-based; procedure, shortened: as §3
[19] = tested on: Enterobacter cloacae; test: Antimicrobial activity against Enterobacter cloacae isolate 22491 infected BALB/c mouse mixed infection abscesses model co-infected with Bacteroides fragilis ATCC 23745 assessed as increase in resistant bacterial count per abscess at 6 mg/kg/day administered every 4 hrs; assay type: functional; procedure, shortened: as §2
[20] = tested on: Bacteroides fragilis; test: Antimicrobial activity against Bacteroides fragilis ATCC 23745 infected BALB/c mouse mixed infection abscesses model co-infected with Enterobacter cloacae isolate 22491 assessed as reduction in bacterial load per abscess at 384 mg/kg/day administered every 8 hrs; assay type: functional; procedure, shortened: as §3
[21] = tested on: Enterobacter cloacae; test: Antimicrobial activity against Enterobacter cloacae isolate 22491 infected BALB/c mouse mixed infection abscesses model co-infected with Bacteroides fragilis ATCC 23745 assessed as reduction in bacterial load per abscess at 384 mg/kg/day administered every 8 hrs; assay type: functional; procedure, shortened: as §3
[22] = tested on: Bacteroides fragilis; test: Antimicrobial activity against Bacteroides fragilis ATCC 23745 infected BALB/c mouse mixed infection abscesses model co-infected with Enterobacter cloacae isolate 22491 assessed as bacterial killing at 6 mg/kg/day administered every 2 hrs; assay type: functional, organism-based; procedure, shortened: as §3
[23] = tested on: Bacteroides fragilis; test: Antimicrobial activity against Bacteroides fragilis ATCC 23745; assay type: functional
[24] = fT>MIC in Enterobacter cloacae isolate 22491-infected BALB/c mouse at 100 mg/kg; assay type: functional
[25] = Ratio of fAUC to MIC in Enterobacter cloacae isolate 22491 infected BALB/c mouse mixed infection abscesses model co-infected with Bacteroides fragilis ATCC 23745; assay type: functional
[26] = tested on: Enterobacter cloacae; test: Antimicrobial activity against Enterobacter cloacae isolate 22491 infected BALB/c mouse mixed infection abscesses model co-infected with Bacteroides fragilis ATCC 23745 assessed as increase in resistant bacterial count per abscess at 6 mg/kg/day administered every 2 hrs; assay type: functional; procedure, shortened: as §2

SMILES: CO/N=C(\C(=O)N[C@@H]1C(=O)N2C(C(=O)O)=CCS[C@H]12)c1csc(N)n1 [CEFTIZOXIME]
- Cmax_unbound [1]: 600 ng/mL
- log10cfu [2]: 3.8
- Activity [3]: inactive
- log10cfu [4]: >=5
- log10cfu [5]: 2
- half-life [6]: 13.2 min
- log10cfu [7]: >=5
- MPC [8]: 384 µg/mL
- log10cfu [9]: 2
- log10cfu [10]: 3.8
- Activity [11]: inactive
- Cmax_unbound [12]: 600 ng/mL
- half-life [13]: 13.8 min
- Activity [14]: inactive
- Activity [15]: inactive
- MIC [16]: 0.25 µg/mL (≈ 0.652 µM)
- MIC99 [16]: 0.125 µg/mL (≈ 0.326 µM)
- Activity [17]: Active
- Activity [18]: inactive
- log10cfu [19]: 2
- log10cfu [20]: >=5
- log10cfu [21]: >=5
- Activity [22]: inactive
- MIC [23]: 1 µg/mL (≈ 2.61 µM)
- T>MIC [24]: 9%
- Ratio [25]: 1000
- log10cfu [26]: 3.8
